Hits are enriched below; roughly 2.4% of the tested compounds scored in any of these assays.
SUMO1 PPI mod: alters human SUMO1 binding to SIM partners | P63165 | SUMO1 binding to a labelled peptide, TR-FRET, 1 h | inhibition, % at 20 µM | 360,000 compounds, 0.33% hits | AID 602429; in the data active = inhibition above about 37%
Target sequence (P63165 whole entry, looked up): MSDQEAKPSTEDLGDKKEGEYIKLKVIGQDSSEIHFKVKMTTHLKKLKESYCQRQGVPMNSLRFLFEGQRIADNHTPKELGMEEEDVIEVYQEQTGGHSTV
STEP inh: blocks human striatal-enriched tyrosine phosphatase; 360,000 compounds, 0.25% hits; inhibition, % at 20 µM; recombinant STEP, OMFP fluorogenic substrate, fluorescence; P54829;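 active = inhibition at 20 µM, scaled per plate between control wells, above about 37%, limit read from the data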
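Assay system: isolated STEP enzyme. Buffer or medium: pH 6.0 Bis-Tris with DTT and Tween 20. Also added: fluorogenic phosphatase substrate OMFP at 25 µM final. Dosing: 20 µM, 1% DMSO. Timing: 20 min reaction, room temperature, in the dark. Measured by: fluorescence intensity, excitation 480 nm, emission 540 nm. Evaluation: normalized % inhibition.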
Scp-1 inhibitor: Scp-1 (human) phosphatase inhibition; Q9GZU7; 340,000 compounds, 0.88% hits; Recombinant Scp1, phosphopeptide, malachite green phosphate absorbance; inhibition, % at 20 µM;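 active = inhibition above about 50% at 20 µM, limit read from the data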
Target sequence (Q9GZU7 76-261 limits assumed): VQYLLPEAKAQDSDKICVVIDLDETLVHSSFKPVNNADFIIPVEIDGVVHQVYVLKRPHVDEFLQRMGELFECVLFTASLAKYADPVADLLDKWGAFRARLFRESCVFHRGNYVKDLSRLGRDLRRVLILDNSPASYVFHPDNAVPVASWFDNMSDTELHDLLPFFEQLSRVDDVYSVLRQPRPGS
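Incubation: 45 min enzyme reaction at room temperature / System: truncated SCP-1 phosphatase (76-261aa) / Reagent: Phospho 17-mer peptide substrate / Buffer or medium: Acidic Tris acetate buffer with magnesium and detergent / Signal: absorbance at 630 nm / Doses: one concentration, 20 µM, with 1.0% DMSO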
LMPTP block: blocks human LMPTP phosphatase | 360,000 compounds, 0.22% hits | AID 651560 | recombinant LMPTP-A, OMFP fluorogenic substrate, fluorescence intensity | inhibition, % at 20 µM;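 active = compounds that cut the enzyme signal by at least half of the control window in the single-dose screen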
Target sequence (P24666 whole entry, looked up): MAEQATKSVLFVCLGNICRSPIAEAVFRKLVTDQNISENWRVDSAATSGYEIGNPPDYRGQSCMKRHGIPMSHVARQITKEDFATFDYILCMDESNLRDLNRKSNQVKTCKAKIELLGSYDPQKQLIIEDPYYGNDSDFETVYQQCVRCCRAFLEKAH
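Assay system: LMPTP-A enzyme. Input: 0.625 nM LMPTP-A final. Probe or stimulus: 400 µM OMFP. Compound dosing: single 20 µM dose. Schedule: 50 min dark incubation at room temperature. Detection: fluorescence intensity of OMFP turnover product. Read-out: percent inhibition versus substrate-only and uninhibited controls. Benchmarks: no-enzyme low control, uninhibited high control.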
DNMT1 block: blocks human DNA methyltransferase DNMT1. inhibition (reported as % activation of signal), % at 10 µM. DNMT1 molecular beacon, Hinp1I cleavage, fluorescence. P26358. 360,000 compounds, 0.83% hits; in the data active = inhibition above about 50%
NadD inh: blocks S. aureus nicotinate mononucleotide adenylyltransferase | purified NadD enzyme, colorimetric absorbance read-out | inhibition, % at 20 µM | 360,000 compounds, 0.78% hits; in the data active = inhibition above about 26%
Scp-1 conf: confirmation of human Scp-1 phosphatase inhibitors; shares compounds with Scp-1 inhibitor; recombinant SCP-1 catalytic domain, phosphate release, malachite green absorbance; inhibition, % at 20 µM; 2,500 compounds, 61% hits; AID 540281
Scp-1 MG ctr: counter-screen for Scp-1 inhibitors: colorimetric interference. 2,500 tested, under 10 active. shares compounds with Scp-1 inhibitor. Colorimetric interference counterscreen, malachite green absorbance 630 nm. AID 540313. apparent inhibition (interference), % at 20 µM;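 also: compounds added after enzyme reaction finished so only phosphate colour detection is probed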
Scp1 DSF: Scp-1 (human) binding by thermal shift. shares compounds with Scp-1 inhibitor. Recombinant SCP1, Sypro Orange thermal shift Tm. thermal shift relative to vanadate control, % at 40 µM. 1,500 compounds, 25% hits. AID 540329;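 active = substances whose mean melting-temperature shift, as a percentage of the reference inhibitor's shift, reaches about 5.3%, limit read from the data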
Numbers stand for hits; . = inactive; / = no result shown.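 The calls were made as follows, unless noted: active = inhibition of at least 30% at 20 µM; inactive = the rest.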

SMILES	SUMO1 PPI mod	STEP inh	Scp-1 inhibitor	LMPTP block	DNMT1 block	NadD inh	Scp-1 conf	Scp-1 MG ctr	others
Cc1ccc(-n2nnc3c(=O)n(CC(=O)NCc4ccccc4)cnc32)cc1	.	.	92.9	.	.	.	86.2	.	Scp1 DSF=.
O=C(O)c1cccc(NC(=O)c2ccc(COc3ccc(Cl)cc3)cc2)c1	.	.	.	.	.	.	/	/
COc1ccccc1C1C2=C(N=C3SCC(=O)N31)c1ccccc1CC2 (stereo not given)	.	.	.	.	.	.	/	/
Cn1c(NC(=O)COc2ccccc2)cc(=O)n(C)c1=O	.	.	.	.	.	.	.	.
C=CCNc1sc(C(=O)c2ccccc2)c(N)c1-c1nc2ccccc2s1	.	.	.	.	.	.	/	/
O=c1oc2ccc3ccccc3c2cc1-c1nnc(-c2ccccc2)o1	.	.	.	.	.	.	/	/
Cc1cccc(C)c1NC(=O)C(c1ccccc1F)n1c(=O)c(-c2ccccc2)nc2ccccc21 (stereo not given)	.	/	/	.	/	/	/	/
O=C(CN1C(=O)C(=O)N(Cc2ccccc2)C1=O)Nc1ccc(F)c(Cl)c1	.	.	.	.	.	.	/	/
Cc1cc2c(NC(=O)CC(C)(C)CC(=O)O)cccc2nn1	.	.	52.0	.	.	.	.	.
CC1=NN(c2nc(-c3ccc(C)cc3)cs2)C(=O)C1N=Nc1ccccc1O (stereo not given)	.	.	58	.	.	.	71	.	Scp1 DSF=7.4
CCOC(=O)c1cnc2c(C)c(-c3ccccc3)[nH]n2c1=O	.	.	69.4	.	.	.	.	.
CSc1ccccc1NC(=O)CN(C)CC(=O)c1[nH]c(C)c(C(C)=O)c1C	.	.	101	.	.	.	.	.
Cc1ccccc1NC(=O)CN1C(=O)S/C(=C\c2ccc(-c3cc(C(=O)O)ccc3C)o2)C1=O	.	.	97.8	.	.	40.6	68.9	.	Scp1 DSF=.
CC(=O)Nc1ccc(NC(=O)c2ccccc2S(=O)(=O)c2ccc([N+](=O)[O-])cc2)cc1	.	.	.	.	.	.	/	/
Cc1c(Cl)c(C(F)F)nn1CC(=O)NC1C(=O)N2C(C(=O)O)=C(CSc3nnnn3C)CSC12 (stereo not given)	.	.	68	.	.	.	56	.	Scp1 DSF=.
Cc1ccc(S(=O)(=O)NCCSCc2ccco2)cc1	.	.	.	.	.	.	/	/
Cc1cccc(C)c1NC(=O)CNC(=O)c1cn(-c2ccccc2)nc1-c1ccccc1	.	.	.	.	.	.	/	/
O=C(CN1C(=O)NC2(CCCCCC2)C1=O)NCc1ccccc1	.	.	.	.	.	.	/	/
Cc1ccc(/C=N\NC(=O)COc2ccc(C)cc2[N+](=O)[O-])cc1	.	.	.	.	.	.	/	/
O=C(/C=C/c1cccs1)c1cc(Cl)ccc1O	.	.	.	.	.	.	/	/
CC1(C(=O)Nc2cccc3cccnc23)CCN1Cc1ccccc1OC(F)F (stereo not given)	.	.	/	.	.	.	/	/
O=C1c2ccccc2C(=O)c2c(Nc3ccc(CCO)cc3)ccc(O)c21	.	.	.	.	.	.	/	/
Cc1cc(C)c2sc(N(CCCN(C)C)C(=O)c3ccc(S(=O)(=O)N4CCc5ccccc5C4)cc3)nc2c1	.	.	/	.	.	.	/	/
CCOc1ccc(NC2=CC(=O)CCC2)cc1	.	.	.	.	.	.	/	/
O=C(C[C@H]1C/C=C\CC[C@@H](Cc2ccc(F)cc2)C(=O)O[C@@H](c2ccccc2)CNC1=O)N[C@H](CO)Cc1ccccc1	.	.	.	.	.	.	/	/
O=C(Nc1ccc2c(c1)C(=O)NC2=O)c1cccc(Cl)c1	.	.	53.6	.	.	.	66.0	.	Scp1 DSF=.
Clc1ccc(OCc2nn3c(-c4ccco4)nnc3s2)c(Cl)c1	.	.	81	.	.	.	70	.	Scp1 DSF=.
